Legend:
T47D = assay: Growth inhibition of human T47D cells; type: functional
K562 = assay: Growth inhibition of human K562 cells; type: functional
Hs-578T = assay: Growth inhibition of human HS578T cells; type: functional
HOP-62 = assay: Growth inhibition of human HOP62 cells; type: functional
NCI-H522 = assay: Growth inhibition of human NCI-H522 cells; type: functional
[1] = Growth inhibition of human OVACR4 cells; type: functional
[2] = Cytotoxicity against mouse Neuro2a cells after 48 hrs by MTT assay; type: functional; details: N2a, read-out: LC50 (the source's name)
Outline: (§1)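 Cells seeded at 6000/well and grown 24 h, then given test chemicals dissolved in DMSO and diluted in serum-free medium (DMSO under 0.5% final). Viability read by MTT reduction after 48 h exposure; LC50 reported. Method follows Alley et al.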

A549 = assay: Growth inhibition of human A549 cells; type: functional
TK-10 = assay: Growth inhibition of human TK10 cells; type: functional
M14 = assay: Growth inhibition of human M14 cells; type: functional
[3] = Growth inhibition of human OVACR3 cells; type: functional
LOX IMVI = assay: Growth inhibition of human LOX IMVI cells; type: functional
MOLT-4 = assay: Growth inhibition of human MOLT4 cells; type: functional
BT-549 = assay: Growth inhibition of human BT549 cells; type: functional
UACC-257 = assay: Growth inhibition of human UACC257 cells; type: functional
NCI-H23 = assay: Growth inhibition of human NCI-H23 cells; type: functional
NCI/ADR-RES = assay: Growth inhibition of human NCI/ADR-RES cells; type: functional
NCI-H460 = assay: Cytotoxicity against human NCI-H460 cells after 48 hrs by MTT assay; type: functional; details: NCI-H460, 48 h, read-out: LC50 (the source's name); outline: as §1
KM12 = assay: Growth inhibition of human KM12 cells; type: functional
MDA-MB-435 = assay: Growth inhibition of human MDA-MB-435 cells; type: functional
NCI-H322M = assay: Growth inhibition of human NCI-H322M cells; type: functional
UO-31 = assay: Growth inhibition of human UO31 cells; type: functional
[4] = Growth inhibition of human HL60(TB) cells; type: functional, HL-60(TB)
HCT-15 = assay: Growth inhibition of human HCT15 cells; type: functional
SNB-19 = assay: Growth inhibition of human SNB19 cells; type: functional
HCC 2998 = assay: Growth inhibition of human HCC2998 cells; type: functional
SN12C = assay: Growth inhibition of human SN12C cells; type: functional
SF-295 = assay: Growth inhibition of human SF295 cells; type: functional
SR = assay: Growth inhibition of human SR cells; type: functional
[5] = read-out: pLC50 (the source's name) (converted)

CC/C=C(\C)[C@H]1OC(=O)[C@H](C)N(C)C(=O)[C@H](C(C)C)NC(=O)CN(C)C(=O)[C@H]([C@H](C)CC)N(C)C(=O)[C@H](C(C)C)NC(=O)[C@@H]([C@@H](C)CC)OC(=O)/C(C)=C/C[C@H](O)[C@@H]1C [AURILIDE B]
GI50 (T47D): < 10 nM
CC50 (T47D; [5]): > 100000 nM
GI50 (K562): < 10 nM
CC50 (K562; [5]): 100 nM
TGI (K562; read-out: pTGI): < 10 nM
CC50 (Hs-578T; [5]): > 100000 nM
TGI (Hs-578T; read-out: pTGI (converted)): 708 nM
GI50 (HOP-62): < 10 nM
CC50 (HOP-62; [5]): < 10 nM
TGI (HOP-62; read-out: pTGI): < 10 nM
GI50 (NCI-H522): < 10 nM
CC50 (NCI-H522; [5]): > 100000 nM
TGI (NCI-H522; read-out: pTGI): < 10 nM
GI50 [1]: < 10 nM
CC50 [1, 5]: > 100000 nM
TGI ([1]; read-out: pTGI): < 10 nM
CC50 [2]: 10 nM
GI50 (A549): < 10 nM
CC50 (A549; [5]): < 10 nM
TGI (A549; read-out: pTGI): < 10 nM
GI50 (TK-10): < 10 nM
CC50 (TK-10; [5]): < 10 nM
TGI (TK-10; read-out: pTGI): < 10 nM
GI50 (M14): < 10 nM
CC50 (M14; [5]): < 10 nM
TGI (M14; read-out: pTGI): < 10 nM
GI50 [3]: < 10 nM
TGI ([3]; read-out: pTGI): < 10 nM
GI50 (LOX IMVI): < 10 nM
GI50 (MOLT-4): < 10 nM
CC50 (MOLT-4; [5]): < 10 nM
TGI (MOLT-4; read-out: pTGI): < 10 nM
GI50 (BT-549): < 10 nM
GI50 (UACC-257): < 10 nM
CC50 (UACC-257; [5]): < 10 nM
TGI (UACC-257; read-out: pTGI): < 10 nM
GI50 (NCI-H23): < 10 nM
CC50 (NCI-H23; [5]): < 10 nM
TGI (NCI-H23; read-out: pTGI): < 10 nM
GI50 (NCI/ADR-RES): < 10 nM
CC50 (NCI/ADR-RES; [5]): < 10 nM
TGI (NCI/ADR-RES; read-out: pTGI): < 10 nM
CC50 (NCI-H460): 40 nM
GI50 (KM12): < 10 nM
CC50 (KM12; [5]): > 100000 nM
TGI (KM12; read-out: pTGI): > 100000 nM
GI50 (MDA-MB-435): < 10 nM
TGI (MDA-MB-435; read-out: pTGI): < 10 nM
GI50 (NCI-H322M): < 10 nM
TGI (NCI-H322M; read-out: pTGI): < 10 nM
GI50 (UO-31): < 10 nM
CC50 (UO-31; [5]): < 10 nM
TGI (UO-31; read-out: pTGI): < 10 nM
GI50 ([4]; HL-60): < 10 nM
CC50 ([4]; HL-60, read-out: pLC50 (the source's name) (converted)): < 10 nM
TGI ([4]; HL-60, read-out: pTGI): < 10 nM
GI50 (HCT-15): < 10 nM
CC50 (HCT-15; [5]): > 100000 nM
TGI (HCT-15; read-out: pTGI (converted)): 170 nM
GI50 (SNB-19): < 10 nM
CC50 (SNB-19; [5]): > 100000 nM
TGI (SNB-19; read-out: pTGI (converted)): 19.9 nM
GI50 (HCC 2998): < 10 nM
CC50 (HCC 2998; [5]): < 10 nM
TGI (HCC 2998; read-out: pTGI): < 10 nM
GI50 (SN12C): < 10 nM
GI50 (SF-295): < 10 nM
CC50 (SF-295; [5]): > 100000 nM
TGI (SF-295; read-out: pTGI): < 10 nM
GI50 (SR): < 10 nM
CC50 (SR; [5]): < 10 nM
TGI (SR; read-out: pTGI): < 10 nM
